Measured values published in ChEMBL document CHEMBL4689842, “EUbOPEN Chemogenomics Library wave 1” (2021).
“And” between values parts separate entries of the source, which are not always exact repeats. Equal values may be shown once.

Legend:
Format in all cases: toxicity, cell-based
U2OS [1] = assay: Multiplex assay against U2OS; conditions: human
Method in brief: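 Live cells were stained at seeding with Hoechst33342, BioTracker Green Microtubule Cytoskeleton Dye, MitoTracker Red and Annexin V Alexa Fluor 680, then imaged on a CQ1 microscope at 37°C and 5% CO2 after compound addition. CellPathfinder machine-learning gating split cells into Hoechst high-intensity objects or normal cells. Normal cells were split into healthy, pyknosed or fragmented nuclei, and pyknosed cells into mitotic or apoptotic. Tubulin, mitochondrial-mass and membrane-permeability phenotypes are per cents of healthy-nucleus cells.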

U2OS [2] = assay: Incucyte cell viability with U2OS; conditions: human, 10 µM, compound concentration 10 uM; also: filed as whole numbers so only -1 and 0 and 1 occur
HEK-293T = assay: Incucyte cell viability with HEK293T; conditions: human, 10 µM, compound concentration 10 uM; also: filed as whole numbers so only -1 and 0 and 1 occur
[3] = 12 h, 1 µM, compound concentration 1 uM, replicate 1
[4] = 12 h, 1 µM, compound concentration 1 uM, replicate 2
[5] = 12 h, 10 µM, compound concentration 10 uM, replicate 1
[6] = 12 h, 10 µM, compound concentration 10 uM, replicate 2
[7] = 24 h, 1 µM, compound concentration 1 uM, replicate 1
[8] = 24 h, 1 µM, compound concentration 1 uM, replicate 2
[9] = 24 h, 10 µM, compound concentration 10 uM, replicate 1
[10] = 24 h, 10 µM, compound concentration 10 uM, replicate 2
[11] = 48 h, 1 µM, compound concentration 1 uM, replicate 1
[12] = 48 h, 1 µM, compound concentration 1 uM, replicate 2
[13] = 48 h, 10 µM, compound concentration 10 uM, replicate 1
[14] = 48 h, 10 µM, compound concentration 10 uM, replicate 2
[15] = 0 h, replicate number 1, timepoint 0 hours
[16] = 6 h, replicate number 1, timepoint 6 hours
[17] = 12 h, replicate number 1, timepoint 12 hours
[18] = 18 h, replicate number 1, timepoint 18 hours
[19] = 24 h, replicate number 1, timepoint 24 hours

CS(=O)(=O)N1CCCC(NC(=O)[C@H](CCC2CCCCC2)NC(=O)c2ccc(CNC(=O)c3cnc4ccccn34)cc2)C1 (stereo partly specified) [SR-302] was tested, and the “Population Apoptotic (%)” value (U2OS [1]; [3]) was 41% [middle of 4 runs], the “Population Fragmented Nuclei (%)” value (U2OS [1]; [3]) was 2% and 6% and 10% and 5% and the “Population Healthy Nuclei (%)” value (U2OS [1]; [3]) was 92% and 78% and 82%. For the same molecule, the “Population Membrane Permeable-Phenotype (%)” value (U2OS [1]; [3]) was 12% and 6% and 4%, the “Population Mitotic Cells (%)” value (U2OS [1]; [3]) was 80% and 39% and 58% and the “Population Normal (%)” value (U2OS [1]; [3]) was 95% and 97% and 96% and 92%. The “Population Pyknosed Nuclei (%)” value (U2OS [1]; [3]) was 5% and 10% and 11%, the “Population Tubulin-Different-Phenotype (%)” value (U2OS [1]; [3]) was 18% and 32% and 29% and the “Total Cell Count” value (U2OS [1]; [3]) was 258 [middle of 4 runs]. The “Population Fragmented Nuclei (%)” value (U2OS [1]; [4]) was 8% and 12%, the “Population Healthy Nuclei (%)” value (U2OS [1]; [4]) was 90% and 83% and 81% and 76% and the “Population Hoechst High Intensity Objects (%)” value (U2OS [1]; [4]) was 10% and 6% and 16%. The “Population Membrane Permeable-Phenotype (%)” value (U2OS [1]; [4]) was 7% [middle of 4 runs], the “Population Mitotic Cells (%)” value (U2OS [1]; [4]) was 100% and 60% and 66% and the “Population Normal (%)” value (U2OS [1]; [4]) was 89% and 93% and 83%. The “Population Pyknosed Nuclei (%)” value (U2OS [1]; [4]) was 8% [middle of 4 runs], the “Population Tubulin-Different-Phenotype (%)” value (U2OS [1]; [4]) was 15% and 17% and 14% and the “Total Cell Count” value (U2OS [1]; [4]) was 84 [middle of 4 runs]. For the same molecule, the “Population Apoptotic (%)” value (U2OS [1]; [5]) was 56% [middle of 4 runs], the “Population Fragmented Nuclei (%)” value (U2OS [1]; [5]) was 11% and 10% and 2% and the “Population Healthy Nuclei (%)” value (U2OS [1]; [5]) was 70% and 74% and 75% and 94%. The “Population Hoechst High Intensity Objects (%)” value (U2OS [1]; [5]) was 11% and 5%, the “Population Membrane Permeable-Phenotype (%)” value (U2OS [1]; [5]) was 13% and 12% and the “Population Mitotic Cells (%)” value (U2OS [1]; [5]) was 65% [middle of 4 runs]. For the same molecule, the “Population Normal (%)” value (U2OS [1]; [5]) was 88% and 94%, the “Total Cell Count” value (U2OS [1]; [5]) was 185 [middle of 4 runs] and the “Population Fragmented Nuclei (%)” value (U2OS [1]; [6]) was 12% and 9% and 6%. For the same molecule, the “Population Healthy Nuclei (%)” value (U2OS [1]; [6]) was 80% and 83% and 86%, the “Population Hoechst High Intensity Objects (%)” value (U2OS [1]; [6]) was 7% and 6% and 3% and the “Population Membrane Permeable-Phenotype (%)” value (U2OS [1]; [6]) was 20% [middle of 4 runs]. The “Population Normal (%)” value (U2OS [1]; [6]) was 92% and 93% and 96%, the “Population Pyknosed Nuclei (%)” value (U2OS [1]; [6]) was 7% and 9% and 4% and the “Total Cell Count” value (U2OS [1]; [6]) was 92 [middle of 4 runs]. For the same molecule, the “Population Apoptotic (%)” value (U2OS [1]; [7]) was 18% and 31% and 46%, the “Population Fragmented Nuclei (%)” value (U2OS [1]; [7]) was 3% and 6% and 5% and 8% and the “Population Healthy Nuclei (%)” value (U2OS [1]; [7]) was 90% and 85% and 87% and 81%. For the same molecule, the “Population Hoechst High Intensity Objects (%)” value (U2OS [1]; [7]) was 1% and 2% and 3%, the “Population Membrane Permeable-Phenotype (%)” value (U2OS [1]; [7]) was 7% and 6% and 2% and 1% and the “Population Mitotic Cells (%)” value (U2OS [1]; [7]) was 81% and 68% and 53%. The “Population Normal (%)” value (U2OS [1]; [7]) was 98% and 97% and 96%, the “Population Pyknosed Nuclei (%)” value (U2OS [1]; [7]) was 6% and 7% and 10% and the “Total Cell Count” value (U2OS [1]; [7]) was 310 [middle of 4 runs]. For the same molecule, the “Population Fragmented Nuclei (%)” value (U2OS [1]; [8]) was 7%, the “Population Healthy Nuclei (%)” value (U2OS [1]; [8]) was 91% and 84% and 88% and 93% and the “Population Membrane Permeable-Phenotype (%)” value (U2OS [1]; [8]) was 9% and 8% and 5%. For the same molecule, the “Population Mitotic Cells (%)” value (U2OS [1]; [8]) was 66% and 50% and 85%, the “Population Normal (%)” value (U2OS [1]; [8]) was 89% and 85% and 95% and the “Population Pyknosed Nuclei (%)” value (U2OS [1]; [8]) was 1% and 8% and 2%. The “Population Tubulin-Different-Phenotype (%)” value (U2OS [1]; [8]) was 24% [middle of 4 runs], the “Total Cell Count” value (U2OS [1]; [8]) was 97 [middle of 4 runs] and the “Population Apoptotic (%)” value (U2OS [1]; [9]) was 62% [middle of 4 runs]. The “Population Fragmented Nuclei (%)” value (U2OS [1]; [9]) was 10% and 11% and 5%, the “Population Healthy Nuclei (%)” value (U2OS [1]; [9]) was 72% and 71% and 90% and the “Population Hoechst High Intensity Objects (%)” value (U2OS [1]; [9]) was 8% and 6% and 1%. For the same molecule, the “Population Membrane Permeable-Phenotype (%)” value (U2OS [1]; [9]) was 11% and 13%, the “Population Mitotic Cells (%)” value (U2OS [1]; [9]) was 51% [middle of 4 runs] and the “Population Normal (%)” value (U2OS [1]; [9]) was 91% and 93% and 98%. The “Total Cell Count” value (U2OS [1]; [9]) was 265 [middle of 4 runs], the “Population Apoptotic (%)” value (U2OS [1]; [10]) was 54% [middle of 4 runs] and the “Population Fragmented Nuclei (%)” value (U2OS [1]; [10]) was 7% and 1% and 9%. For the same molecule, the “Population Healthy Nuclei (%)” value (U2OS [1]; [10]) was 77% and 82% and 89%, the “Population Hoechst High Intensity Objects (%)” value (U2OS [1]; [10]) was 11% and 4% and 5% and the “Population Membrane Permeable-Phenotype (%)” value (U2OS [1]; [10]) was 20% and 16% and 12%. The “Population Mitotic Cells (%)” value (U2OS [1]; [10]) was 60% [middle of 4 runs], the “Population Normal (%)” value (U2OS [1]; [10]) was 88% and 95% and 94% and the “Population Pyknosed Nuclei (%)” value (U2OS [1]; [10]) was 15% and 13%. For the same molecule, the “Total Cell Count” value (U2OS [1]; [10]) was 91 [middle of 4 runs], the “Population Apoptotic (%)” value (U2OS [1]; [11]) was 40% and 44% and 37% and the “Population Fragmented Nuclei (%)” value (U2OS [1]; [11]) was 4% and 1% and 2%. For the same molecule, the “Population Healthy Nuclei (%)” value (U2OS [1]; [11]) was 92% and 90%, the “Population Hoechst High Intensity Objects (%)” value (U2OS [1]; [11]) was 1% and 0% and the “Population Membrane Permeable-Phenotype (%)” value (U2OS [1]; [11]) was 2%. The “Population Mitochondria Different-Phenotype (%)” value (U2OS [1]; [11]) was 15% and 9% and 7%, the “Population Mitotic Cells (%)” value (U2OS [1]; [11]) was 60% and 56% and 62% and the “Population Normal (%)” value (U2OS [1]; [11]) was 98% and 99%. For the same molecule, the “Population Pyknosed Nuclei (%)” value (U2OS [1]; [11]) was 6% and 5%, the “Population Tubulin-Different-Phenotype (%)” value (U2OS [1]; [11]) was 40% and 18% and 46% and the “Total Cell Count” value (U2OS [1]; [11]) was 466 and 472. The “Population Fragmented Nuclei (%)” value (U2OS [1]; [12]) was 6% and 3%, the “Population Healthy Nuclei (%)” value (U2OS [1]; [12]) was 84% and 88% and 91% and the “Population Hoechst High Intensity Objects (%)” value (U2OS [1]; [12]) was 9% and 2%. For the same molecule, the “Population Membrane Permeable-Phenotype (%)” value (U2OS [1]; [12]) was 7% and 4% and 1%, the “Population Mitochondria Different-Phenotype (%)” value (U2OS [1]; [12]) was 11% and 5% and the “Population Mitotic Cells (%)” value (U2OS [1]; [12]) was 44% and 91% and 66%. For the same molecule, the “Population Normal (%)” value (U2OS [1]; [12]) was 90% and 97%, the “Population Pyknosed Nuclei (%)” value (U2OS [1]; [12]) was 9% and 8% and the “Population Tubulin-Different-Phenotype (%)” value (U2OS [1]; [12]) was 30% and 26% and 12%. The “Total Cell Count” value (U2OS [1]; [12]) was 93 and 189 and 109, the “Population Apoptotic (%)” value (U2OS [1]; [13]) was 70% and 57% and the “Population Fragmented Nuclei (%)” value (U2OS [1]; [13]) was 10%. The “Population Healthy Nuclei (%)” value (U2OS [1]; [13]) was 74% and 73% and 72%, the “Population Hoechst High Intensity Objects (%)” value (U2OS [1]; [13]) was 8% and the “Population Membrane Permeable-Phenotype (%)” value (U2OS [1]; [13]) was 7% and 4%. The “Population Mitochondria Different-Phenotype (%)” value (U2OS [1]; [13]) was 39% and 36% and 30%, the “Population Mitotic Cells (%)” value (U2OS [1]; [13]) was 29% and 42% and the “Population Normal (%)” value (U2OS [1]; [13]) was 91%. For the same molecule, the “Population Pyknosed Nuclei (%)” value (U2OS [1]; [13]) was 16% and 17%, the “Population Tubulin-Different-Phenotype (%)” value (U2OS [1]; [13]) was 40% and 38% and 30% and the “Total Cell Count” value (U2OS [1]; [13]) was 243 and 658 and 261. The “Population Apoptotic (%)” value (U2OS [1]; [14]) was 76% and 46% and 90%, the “Population Fragmented Nuclei (%)” value (U2OS [1]; [14]) was 9% and 6% and 8% and the “Population Healthy Nuclei (%)” value (U2OS [1]; [14]) was 75% and 79% and 80%. The “Population Hoechst High Intensity Objects (%)” value (U2OS [1]; [14]) was 7% and 5% and 1%, the “Population Membrane Permeable-Phenotype (%)” value (U2OS [1]; [14]) was 20% and 16% and the “Population Mitochondria Different-Phenotype (%)” value (U2OS [1]; [14]) was 59% and 41% and 44%. The “Population Normal (%)” value (U2OS [1]; [14]) was 92% and 94% and 98%, the “Population Pyknosed Nuclei (%)” value (U2OS [1]; [14]) was 15% and 13% and 10% and the “Population Tubulin-Different-Phenotype (%)” value (U2OS [1]; [14]) was 48% and 33% and 39%. The “Total Cell Count” value (U2OS [1]; [14]) was 146 and 92 and 114, the “Growth Rate” value (U2OS [2]; [15]) was 0 and the “Growth Rate” value (U2OS [2]; [16]) was 1. For the same molecule, the “Growth Rate” value (U2OS [2]; 6 h, replicate number 2, timepoint 6 hours) was 0, the “Growth Rate” value (U2OS [2]; [17]) was 0 and the “Growth Rate” value (U2OS [2]; [18]) was 0. The “Growth Rate” value (U2OS [2]; 18 h, replicate number 2, timepoint 18 hours) was 1, the “Growth Rate” value (U2OS [2]; [19]) was 0 and the “Growth Rate” value (HEK-293T; [15]) was 0. The “Growth Rate” value (HEK-293T; [16]) was 0, the “Growth Rate” value (HEK-293T; [17]) was 0 and the “Growth Rate” value (HEK-293T; [18]) was 0. The “Growth Rate” value (HEK-293T; [19]) was 0.
